Source: ChEMBL document CHEMBL2146464, “Structure-activity relationship study of nitrosopyrimidines acting as antifungal agents” (Bioorg Med Chem, 2012)
In brackets after ≈: the same amount, converted by molar mass. Activity calls are given as the source filed them. The calls are words filed in the database; no cut-off is given here.

Key:
[1] = test system: Nannizzia gypsea; experiment: Antifungal activity against Microsporum gypseum CCC 115 by NCCLS broth microdilution method; type: functional; conditions: read-out: MIC100
In short: (§1)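 MIC by broth microdilution per NCCLS M27-A3/M38-A2 in RPMI-1640 buffered to pH 7.0 with MOPS. Twofold dilutions from 250–0.98 µg/mL, final DMSO ≤1%. Inoculum 1–5 × 10³ CFU/mL. Incubated in a moist dark chamber, 30 °C for Aspergillus and 28–30 °C for dermatophytes. Read visually when control growth allowed. Endpoint is the lowest concentration giving total inhibition of visible growth (MIC100).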

[2] = test system: Candida albicans; experiment: Antifungal activity against Candida albicans ATCC 10231 after 48 hrs by NCCLS broth microdilution method; type: functional; conditions: ATCC 10231, 48 h, read-out: MIC100
In short: (§2)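 Yeast MIC by NCCLS M27-A3 broth microdilution in RPMI-1640 buffered to pH 7.0 with MOPS. Twofold dilutions of 250–0.98 µg/mL, final DMSO ≤1%. Inoculum 1–5 × 10³ CFU/mL. Incubated at 30 °C in a moist dark chamber. Read visually at 48 h. MIC100 is the lowest concentration with no visible growth versus drug-free control.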

[3] = test system: Aspergillus flavus; experiment: Antifungal activity against Aspergillus flavus ATCC 9170 by NCCLS broth microdilution method; type: functional; conditions: read-out: MIC100; in short: as §1
[4] = test system: Trichophyton mentagrophytes; experiment: Antifungal activity against Trichophyton mentagrophytes ATCC 9972 by NCCLS broth microdilution method; type: functional; conditions: read-out: MIC100; in short: as §1
[5] = test system: Aspergillus niger; experiment: Antifungal activity against Aspergillus niger ATCC 9029 by NCCLS broth microdilution method; type: functional; conditions: read-out: MIC100; in short: as §1
[6] = test system: Trichophyton rubrum; experiment: Antifungal activity against Trichophyton rubrum CCC 110 by NCCLS broth microdilution method; type: functional; conditions: read-out: MIC100; in short: as §1
[7] = test system: Cryptococcus neoformans; experiment: Antifungal activity against Cryptococcus neoformans ATCC 32264 after 48 hrs by NCCLS broth microdilution method; type: functional; conditions: ATCC 32264, 48 h, read-out: MIC100; in short: as §2
[8] = test system: Candida tropicalis; experiment: Antifungal activity against Candida tropicalis after 48 hrs by NCCLS broth microdilution method; type: functional; conditions: read-out: MIC100; in short: as §2
[9] = test system: Aspergillus fumigatus; experiment: Antifungal activity against Aspergillus fumigatus ATCC 26934 by NCCLS broth microdilution method; type: functional; conditions: read-out: MIC100; in short: as §1
[10] = test system: Aspergillus flavus; experiment: Antifungal activity against Aspergillus flavus ATCC 9170 at 0.98 to 250 ug/mL by NCCLS broth microdilution method; type: functional, organism-based; in short: as §1
[11] = test system: Trichophyton rubrum; experiment: Antifungal activity against Trichophyton rubrum CCC 110 at 0.98 to 250 ug/mL by NCCLS broth microdilution method; type: functional, organism-based; in short: as §1
[12] = test system: Aspergillus niger; experiment: Antifungal activity against Aspergillus niger ATCC 9029 at 0.98 to 250 ug/mL by NCCLS broth microdilution method; type: functional, organism-based; in short: as §1
[13] = test system: Candida albicans; experiment: Antifungal activity against Candida albicans ATCC 10231 at 0.98 to 250 ug/mL after 48 hrs by NCCLS broth microdilution method; type: functional, organism-based; in short: as §2
[14] = test system: Cryptococcus neoformans; experiment: Antifungal activity against Cryptococcus neoformans ATCC 32264 at 0.98 to 250 ug/mL after 48 hrs by NCCLS broth microdilution method; type: functional, organism-based; in short: as §2
[15] = test system: Candida tropicalis; experiment: Antifungal activity against Candida tropicalis at 0.98 to 250 ug/mL after 48 hrs by NCCLS broth microdilution method; type: functional, organism-based; in short: as §2
[16] = test system: Nannizzia gypsea; experiment: Antifungal activity against Microsporum gypseum CCC 115 at 0.98 to 250 ug/mL by NCCLS broth microdilution method; type: functional, organism-based; in short: as §1
[17] = test system: Trichophyton mentagrophytes; experiment: Antifungal activity against Trichophyton mentagrophytes ATCC 9972 at 0.98 to 250 ug/mL by NCCLS broth microdilution method; type: functional, organism-based; in short: as §1
[18] = test system: Aspergillus fumigatus; experiment: Antifungal activity against Aspergillus fumigatus ATCC 26934 at 0.98 to 250 ug/mL by NCCLS broth microdilution method; type: functional, organism-based; in short: as §1

| Compound | MIC [1] [µg/mL] | MIC [2] [µg/mL] | MIC [3] [µg/mL] | MIC [4] [µg/mL] | MIC [5] [µg/mL] | MIC [6] [µg/mL] | MIC [7] [µg/mL] | MIC [8] [µg/mL] | MIC [9] [µg/mL] | Activity [10] | Activity [11] | Activity [12] | Activity [13] | Activity [14] | Activity [15] | Activity [16] | Activity [17] | Activity [18] |
| --- | --- | --- | --- | --- | --- | --- | --- | --- | --- | --- | --- | --- | --- | --- | --- | --- | --- | --- |
| CN(C/C=C/C#CC(C)(C)C)Cc1cccc2ccccc12 [TERBINAFINE] | 0.04 (≈ 0.137 µM) | 0.98 (≈ 3.36 µM) | 0.98 (≈ 3.36 µM) | 0.03 (≈ 0.103 µM) | 1.96 (≈ 6.73 µM) | 0.01 (≈ 0.0343 µM) | 0.49 (≈ 1.68 µM) | 1.95 (≈ 6.69 µM) | 0.98 (≈ 3.36 µM) |  |  |  |  |  |  |  |  |  |
| CCOC(=O)CCNc1nc(N)nc(OC)c1N=O |  |  |  |  |  |  |  |  |  | inactive | inactive | inactive | inactive | inactive | inactive | inactive | inactive | inactive |
| CC(C)Nc1nc(N)nc(NCc2ccccc2)c1N=O |  |  |  |  |  |  |  |  |  | inactive | inactive | inactive | inactive | inactive | inactive | inactive | inactive | inactive |
| Nc1nc(NC(CO)C(=O)O)c(N=O)c(=O)[nH]1 (stereo not drawn) |  |  |  |  |  |  |  |  |  | inactive | inactive | inactive | inactive | inactive | inactive | inactive | inactive | inactive |
| CCOC(=O)CCNc1nc(N)nc(Nc2ccccc2)c1N=O |  |  |  |  |  |  |  |  |  | inactive | inactive | inactive | inactive | inactive | inactive | inactive | inactive | inactive |
| CC(C)Nc1nc(N)nc(Nc2cccc(Cl)c2)c1N=O |  |  |  |  |  |  |  |  |  | inactive | inactive | inactive | inactive | inactive | inactive | inactive | inactive | inactive |
| COc1nc(N)c(N=O)c(N2CCCC2)n1 |  |  |  |  |  |  |  |  |  | inactive | inactive | inactive | inactive | inactive | inactive | inactive | inactive | inactive |
| C[C@@H]1Nc2nc(N)nc(OCC3CCCCC3)c2NC1=O |  |  |  |  |  |  |  |  |  | inactive | inactive | inactive | inactive | inactive | inactive | inactive | inactive | inactive |
| COc1nc(N)nc(NCCO)c1N=O |  |  |  |  |  |  |  |  |  | inactive | inactive | inactive | inactive | inactive | inactive | inactive | inactive | inactive |
| Nc1nc(NC23CC4CC(CC(C4)C2)C3)c(N=O)c(=O)[nH]1 |  |  |  |  |  |  |  |  |  | inactive | inactive | inactive | inactive | inactive | inactive | inactive | inactive | inactive |
| COc1nc(N)nc(NC23CC4CC(CC(C4)C2)C3)c1N=O |  |  |  |  |  |  |  |  |  | inactive | inactive | inactive | inactive | inactive | inactive | inactive | inactive | inactive |
| Nc1nc(NCc2ccccc2)c(N=O)c(NCc2ccccc2)n1 |  |  |  |  |  |  |  |  |  | inactive | inactive | inactive | inactive | inactive | inactive | inactive | inactive | inactive |
| CNc1nc(N)nc(NCc2ccccc2)c1N=O |  |  |  |  |  |  |  |  |  | inactive | inactive | inactive | inactive | inactive | inactive | inactive | inactive | inactive |
| CCC(C)C(Nc1nc(N)[nH]c(=O)c1N=O)C(=O)O (stereo not drawn) |  |  |  |  |  |  |  |  |  | inactive | inactive | inactive | inactive | inactive | inactive | inactive | inactive | inactive |
| COc1nc(N)nc(NCCOCCO)c1N=O |  |  |  |  |  |  |  |  |  | inactive | inactive | inactive | inactive | inactive | inactive | inactive | inactive | inactive |
| CC(=O)N1CCN(c2ccc(OCC3COC(Cn4ccnc4)(c4ccc(Cl)cc4Cl)O3)cc2)CC1 (stereo not drawn) [KETOCONAZOLE] | 0.06 (≈ 0.113 µM) | 0.98 (≈ 1.84 µM) | 0.12 (≈ 0.226 µM) | 0.03 (≈ 0.0565 µM) | 0.25 (≈ 0.47 µM) | 0.03 (≈ 0.0565 µM) | 0.25 (≈ 0.47 µM) | 0.49 (≈ 0.922 µM) | 0.49 (≈ 0.922 µM) |  |  |  |  |  |  |  |  |  |
| COc1nc(N)nc2c1NC(=O)CCN2 |  |  |  |  |  |  |  |  |  | inactive | inactive | inactive | inactive | inactive | inactive | inactive | inactive | inactive |
| Nc1nc(OCC2CCCCC2)c(N=O)c(OCC2CCCCC2)n1 |  |  |  |  |  |  |  |  |  | inactive | inactive | inactive | inactive | inactive | inactive | inactive | inactive | inactive |
| Nc1nc(NC2CCCCC2)c(N=O)c(N2CCCCCCCC2)n1 |  |  |  |  |  |  |  |  |  | inactive | inactive | inactive | inactive | inactive | inactive | inactive | inactive | inactive |
| CCOC(=O)[C@H](C)Nc1nc(N)nc(OCC2CCCCC2)c1N=O |  |  |  |  |  |  |  |  |  | inactive | inactive | inactive | inactive | inactive | inactive | inactive | inactive | inactive |
| COc1nc(N)nc(OC)c1N=O |  |  |  |  |  |  |  |  |  | inactive | inactive | inactive | inactive | inactive | inactive | inactive | inactive | inactive |
| COc1nc(N)nc2c1nnn2C12CC3CC(CC(C3)C1)C2 |  |  |  |  |  |  |  |  |  | inactive | inactive | inactive | inactive | inactive | inactive | inactive | inactive | inactive |
